Data as given in ChEMBL document CHEMBL1150405, “Structure-activity study of endomorphin-2 analogs with C-terminal modifications by NMR spectroscopy and molecular modeling” (Bioorg Med Chem, 2008).

Legend:
[1] = biological target: Mu-opioid receptor (Cavia porcellus, UniProt Q8CGM4); test: Agonist activity at mu opioid receptor in guinea pig ileum assessed as inhibition of electrically-stimulated contraction; format: functional, tissue-based
How it was run: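 Guinea pig ileum in a 10-ml bath of Krebs–Henseleit solution at 37 °C, aerated with 95% O₂/5% CO₂. Twitches evoked by 0.1-Hz, 50-V, 0.5-ms rectangular pulses; isometric recording. […] Arithmetic mean of five to eight measurements.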

[2] = biological target: Delta-type opioid receptor (Mus musculus, UniProt P32300); test: Agonist activity at delta opioid receptor in mouse vas deferens assessed as inhibition of electrically-stimulated contraction; format: functional, tissue-based
How it was run: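 Mouse vas deferens held at 36 °C in aerated (95% O₂/5% CO₂) Krebs–Henseleit, 10-ml bath. Pulse pairs (1-ms width, 100 ms apart, 9 V/cm supramaximal) repeated every 10 s; isometric twitch recording.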

[3] = biological target: Delta-type opioid receptor (Rattus norvegicus, UniProt P33533); test: Displacement of [3H]DPDPE from delta opioid receptor in rat brain membrane; format: cell membranes
How it was run: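 Wistar rat brain membranes (cerebellum removed) in 50 mM Tris–HCl, pH 7.4. [³H]DPDPE at 1 nM with varying peptide concentrations for 3 h at 25 °C in a rotating incubator. GF/C vacuum filtration, three ice-cold buffer washes, scintillation counting. Naloxone defined nonspecific binding. Duplicates, repeated at least three times; Ki calculated.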

[4] = species on record: Rattus norvegicus; test: Selectivity ratio of Ki for delta opioid receptor to Ki for mu opioid receptor in rat brain membrane; format: cell membranes
[5] = Selectivity ratio of IC50 for guinea pig ileum to IC50 for mouse vas deferens assay; format: tissue-based
[6] = biological target: Mu-type opioid receptor (Rattus norvegicus, UniProt P33535); test: Displacement of [3H]DAMGO from mu opioid receptor in rat brain membrane; format: cell membranes
How it was run: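 Wistar rat brain membranes (cerebellum removed) in 50 mM Tris–HCl, pH 7.4. [³H]DAMGO at 0.5 nM with varying peptide concentrations for 1 h at 25 °C in a rotating incubator. Stopped by vacuum filtration through GF/C filters, washed three times with ice-cold buffer, then scintillation counted. Nonspecific binding taken with naloxone. Duplicates, repeated at least three times; Ki derived.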

Chain of Delta-type opioid receptor (Mus musculus, UniProt P32300) (P32300 whole entry): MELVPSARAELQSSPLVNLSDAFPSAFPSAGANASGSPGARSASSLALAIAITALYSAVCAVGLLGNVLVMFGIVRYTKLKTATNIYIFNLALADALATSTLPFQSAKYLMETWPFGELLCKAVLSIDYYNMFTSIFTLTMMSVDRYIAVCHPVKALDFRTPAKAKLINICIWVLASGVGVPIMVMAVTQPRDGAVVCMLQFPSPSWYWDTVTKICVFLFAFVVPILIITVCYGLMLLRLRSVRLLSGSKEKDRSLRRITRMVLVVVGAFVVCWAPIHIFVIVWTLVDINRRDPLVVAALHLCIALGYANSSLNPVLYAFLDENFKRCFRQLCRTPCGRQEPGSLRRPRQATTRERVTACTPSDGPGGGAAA
Chain of Mu-type opioid receptor (P33535 whole entry): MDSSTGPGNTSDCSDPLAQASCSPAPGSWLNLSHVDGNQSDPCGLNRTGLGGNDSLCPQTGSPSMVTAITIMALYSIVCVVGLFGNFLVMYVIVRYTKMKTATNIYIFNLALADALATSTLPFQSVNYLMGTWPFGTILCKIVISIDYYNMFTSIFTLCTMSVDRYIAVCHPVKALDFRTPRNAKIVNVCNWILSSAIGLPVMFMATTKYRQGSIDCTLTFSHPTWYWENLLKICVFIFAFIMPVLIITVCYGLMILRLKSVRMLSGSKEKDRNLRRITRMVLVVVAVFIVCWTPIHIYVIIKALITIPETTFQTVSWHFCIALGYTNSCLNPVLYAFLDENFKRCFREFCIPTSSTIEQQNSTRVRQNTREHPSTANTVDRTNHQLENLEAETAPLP
Chain of Delta-type opioid receptor (Rattus norvegicus, UniProt P33533) (P33533 whole entry): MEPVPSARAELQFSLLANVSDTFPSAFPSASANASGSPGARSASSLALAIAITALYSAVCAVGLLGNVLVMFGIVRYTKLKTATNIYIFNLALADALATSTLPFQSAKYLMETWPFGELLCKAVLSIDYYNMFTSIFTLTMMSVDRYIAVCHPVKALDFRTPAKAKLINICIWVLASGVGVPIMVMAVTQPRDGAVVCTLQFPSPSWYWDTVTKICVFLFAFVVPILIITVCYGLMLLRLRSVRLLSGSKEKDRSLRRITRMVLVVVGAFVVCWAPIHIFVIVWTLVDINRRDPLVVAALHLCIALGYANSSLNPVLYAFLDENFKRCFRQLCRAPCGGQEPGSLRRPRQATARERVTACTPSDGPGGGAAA
Chain of Mu-opioid receptor (Q8CGM4 whole entry): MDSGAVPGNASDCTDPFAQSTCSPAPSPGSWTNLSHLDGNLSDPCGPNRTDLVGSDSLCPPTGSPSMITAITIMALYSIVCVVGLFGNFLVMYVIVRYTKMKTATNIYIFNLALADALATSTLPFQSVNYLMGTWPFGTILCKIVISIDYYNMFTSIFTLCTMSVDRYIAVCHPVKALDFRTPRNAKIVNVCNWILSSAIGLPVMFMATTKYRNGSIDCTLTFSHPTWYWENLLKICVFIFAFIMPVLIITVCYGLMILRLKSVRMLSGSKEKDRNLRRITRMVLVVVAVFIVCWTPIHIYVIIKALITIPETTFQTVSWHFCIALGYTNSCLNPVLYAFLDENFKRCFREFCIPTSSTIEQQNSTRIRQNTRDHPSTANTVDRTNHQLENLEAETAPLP

Row | Compound | IC50 [1] [nM] | IC50 [2] [nM] | Ki [3] [nM] | Ratio Ki [4] | IC50 ratio (guinea pig ileum / mouse vas deferens) [5] | Ki [6] [nM]
1 | CN(C)C(=O)[C@H](Cc1ccccc1)NC(=O)[C@H](Cc1ccccc1)NC(=O)[C@@H]1CCCN1C(=O)[C@@H](N)Cc1ccc(O)cc1 | 1810 | 2720 | > 10000 | > 36.7 | 0.66 | 273
2 | CC(C)(C)OC(=O)[C@H](Cc1ccccc1)NC(=O)[C@H](Cc1ccccc1)NC(=O)[C@@H]1CCCN1C(=O)[C@@H](N)Cc1ccc(O)cc1 | 3000 | 74.1 | 247 | 4.9 | 40.5 | 50.3
3 | CCOC(=O)[C@H](Cc1ccccc1)NC(=O)[C@H](Cc1ccccc1)NC(=O)[C@@H]1CCCN1C(=O)[C@@H](N)Cc1ccc(O)cc1 | 64.4 | 63.7 | 2940 | 196 | 1 | 15
4 | N[C@@H](Cc1ccc(O)cc1)C(=O)N1CCC[C@H]1C(=O)N[C@@H](Cc1ccccc1)C(=O)N[C@H](CO)Cc1ccccc1 | 29.3 | 29.2 | > 10000 | > 1580 | 1 | 6.34
5 | COC(=O)[C@H](Cc1ccccc1)NC(=O)[C@H](Cc1ccccc1)NC(=O)[C@@H]1CCCN1C(=O)[C@@H](N)Cc1ccc(O)cc1 | 42.1 | – | > 10000 | > 1100 | 1.1 | 9.07
6 | CNC(=O)[C@H](Cc1ccccc1)NC(=O)[C@H](Cc1ccccc1)NC(=O)[C@@H]1CCCN1C(=O)[C@@H](N)Cc1ccc(O)cc1 | 136 | 54.6 | 8470 | 290 | 2.5 | 29.2
7 | NNC(=O)[C@H](Cc1ccccc1)NC(=O)[C@H](Cc1ccccc1)NC(=O)[C@@H]1CCCN1C(=O)[C@@H](N)Cc1ccc(O)cc1 | 132 | – | > 10000 | > 1070 | 0.71 | 9.35
